From ChEMBL document CHEMBL5058577, “EUbOPEN Chemogenomics Library 2 (Multiplex)” (2022)

Tested on: Fibroblast
Assay: Multiplex assay against human fibroblast
Type: toxicity, cell-based
Outline: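 Per cents of healthy-nucleus cells form the tubulin, mitochondrial-mass and membrane-permeability phenotype values. Live cells were stained at seeding with Hoechst33342, BioTracker Green Microtubule Cytoskeleton Dye, MitoTracker Red and Annexin V Alexa Fluor 680. After compound addition they were imaged on a CQ1 microscope at 37°C and 5% CO2, and CellPathfinder machine-learning gating split them into Hoechst high-intensity objects or normal cells, normal cells into healthy, pyknosed or fragmented nuclei, and pyknosed cells into mitotic or apoptotic.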

[1] = 12 h, 1 µM, compound concentration 1 uM, replicate 1
[2] = 12 h, 1 µM, compound concentration 1 uM, replicate 2
[3] = 12 h, 10 µM, compound concentration 10 uM, replicate 1
[4] = 12 h, 10 µM, compound concentration 10 uM, replicate 2
[5] = 24 h, 1 µM, compound concentration 1 uM, replicate 1
[6] = 24 h, 1 µM, compound concentration 1 uM, replicate 2
[7] = 24 h, 10 µM, compound concentration 10 uM, replicate 1
[8] = 24 h, 10 µM, compound concentration 10 uM, replicate 2
[9] = 48 h, 1 µM, compound concentration 1 uM, replicate 1
[10] = 48 h, 1 µM, compound concentration 1 uM, replicate 2
[11] = 48 h, 10 µM, compound concentration 10 uM, replicate 1
[12] = 48 h, 10 µM, compound concentration 10 uM, replicate 2

CCC(=O)OCC(=O)[C@@]1(OC(=O)CC)[C@@H](C)C[C@H]2[C@@H]3CCC4=CC(=O)C=C[C@]4(C)[C@@]3(Cl)[C@@H](O)C[C@@]21C [BECLOMETHASONE DIPROPIONATE]
Population Apoptotic (%) [1]: 38%
Population Fragmented Nuclei (%) [1]: 13%
Population Healthy Nuclei (%) [1]: 73%
Population Hoechst High Intensity Objects (%) [1]: 3%
Population Membrane Permeable-Phenotype (%) [1]: 1%
Population Mitochondria Different-Phenotype (%) [1]: 2%
Population Mitotic Cells (%) [1]: 61%
Population Normal (%) [1]: 96%
Population Pyknosed Nuclei (%) [1]: 13%
Population Tubulin-Different-Phenotype (%) [1]: 47%
Total Cell Count [1]: 135
Population Apoptotic (%) [2]: 42%
Population Fragmented Nuclei (%) [2]: 30%
Population Healthy Nuclei (%) [2]: 40%
Population Membrane Permeable-Phenotype (%) [2]: 5%
Population Mitochondria Different-Phenotype (%) [2]: 10%
Population Mitotic Cells (%) [2]: 57%
Population Pyknosed Nuclei (%) [2]: 30%
Population Tubulin-Different-Phenotype (%) [2]: 63%
Total Cell Count [2]: 155
Population Apoptotic (%) [3]: 40%
Population Fragmented Nuclei (%) [3]: 9%
Population Healthy Nuclei (%) [3]: 69%
Population Hoechst High Intensity Objects (%) [3]: 8%
Population Membrane Permeable-Phenotype (%) [3]: 1%
Population Mitochondria Different-Phenotype (%) [3]: 17%
Population Mitotic Cells (%) [3]: 60%
Population Normal (%) [3]: 91%
Population Pyknosed Nuclei (%) [3]: 20%
Population Tubulin-Different-Phenotype (%) [3]: 87%
Total Cell Count [3]: 157
Population Fragmented Nuclei (%) [4]: 32%
Population Healthy Nuclei (%) [4]: 42%
Population Hoechst High Intensity Objects (%) [4]: 5%
Population Membrane Permeable-Phenotype (%) [4]: 15%
Population Mitochondria Different-Phenotype (%) [4]: 20%
Population Mitotic Cells (%) [4]: 59%
Population Normal (%) [4]: 94%
Population Pyknosed Nuclei (%) [4]: 24%
Population Tubulin-Different-Phenotype (%) [4]: 94%
Total Cell Count [4]: 96
Population Apoptotic (%) [5]: 50%
Population Fragmented Nuclei (%) [5]: 16%
Population Healthy Nuclei (%) [5]: 65%
Population Hoechst High Intensity Objects (%) [5]: 1%
Population Membrane Permeable-Phenotype (%) [5]: 3%
Population Mitochondria Different-Phenotype (%) [5]: 2%
Population Mitotic Cells (%) [5]: 50%
Population Normal (%) [5]: 98%
Population Pyknosed Nuclei (%) [5]: 18%
Population Tubulin-Different-Phenotype (%) [5]: 34%
Total Cell Count [5]: 134
Population Apoptotic (%) [6]: 47%
Population Fragmented Nuclei (%) [6]: 30%
Population Healthy Nuclei (%) [6]: 45%
Population Hoechst High Intensity Objects (%) [6]: 6%
Population Membrane Permeable-Phenotype (%) [6]: 7%
Population Mitochondria Different-Phenotype (%) [6]: 7%
Population Mitotic Cells (%) [6]: 52%
Population Normal (%) [6]: 93%
Population Pyknosed Nuclei (%) [6]: 24%
Population Tubulin-Different-Phenotype (%) [6]: 60%
Total Cell Count [6]: 150
Population Apoptotic (%) [7]: 40%
Population Fragmented Nuclei (%) [7]: 13%
Population Healthy Nuclei (%) [7]: 66%
Population Hoechst High Intensity Objects (%) [7]: 6%
Population Membrane Permeable-Phenotype (%) [7]: 1%
Population Mitochondria Different-Phenotype (%) [7]: 30%
Population Mitotic Cells (%) [7]: 59%
Population Normal (%) [7]: 93%
Population Pyknosed Nuclei (%) [7]: 19%
Population Tubulin-Different-Phenotype (%) [7]: 86%
Total Cell Count [7]: 148
Population Apoptotic (%) [8]: 19%
Population Fragmented Nuclei (%) [8]: 38%
Population Healthy Nuclei (%) [8]: 40%
Population Membrane Permeable-Phenotype (%) [8]: 15%
Population Mitochondria Different-Phenotype (%) [8]: 12%
Population Mitotic Cells (%) [8]: 80%
Population Pyknosed Nuclei (%) [8]: 21%
Population Tubulin-Different-Phenotype (%) [8]: 79%
Total Cell Count [8]: 104
Population Apoptotic (%) [9]: 28%
Population Fragmented Nuclei (%) [9]: 13%
Population Healthy Nuclei (%) [9]: 56%
Population Hoechst High Intensity Objects (%) [9]: 3%
Population Membrane Permeable-Phenotype (%) [9]: 1%
Population Mitochondria Different-Phenotype (%) [9]: 15%
Population Mitotic Cells (%) [9]: 71%
Population Normal (%) [9]: 96%
Population Pyknosed Nuclei (%) [9]: 30%
Population Tubulin-Different-Phenotype (%) [9]: 61%
Total Cell Count [9]: 132
Population Apoptotic (%) [10]: 52%
Population Fragmented Nuclei (%) [10]: 31%
Population Healthy Nuclei (%) [10]: 41%
Population Hoechst High Intensity Objects (%) [10]: 7%
Population Membrane Permeable-Phenotype (%) [10]: 5%
Population Mitochondria Different-Phenotype (%) [10]: 9%
Population Mitotic Cells (%) [10]: 47%
Population Normal (%) [10]: 92%
Population Pyknosed Nuclei (%) [10]: 27%
Population Tubulin-Different-Phenotype (%) [10]: 54%
Total Cell Count [10]: 143
Population Apoptotic (%) [11]: 67%
Population Fragmented Nuclei (%) [11]: 21%
Population Healthy Nuclei (%) [11]: 54%
Population Hoechst High Intensity Objects (%) [11]: 6%
Population Membrane Permeable-Phenotype (%) [11]: 0%
Population Mitochondria Different-Phenotype (%) [11]: 47%
Population Mitotic Cells (%) [11]: 32%
Population Normal (%) [11]: 93%
Population Pyknosed Nuclei (%) [11]: 24%
Population Tubulin-Different-Phenotype (%) [11]: 76%
Total Cell Count [11]: 162
Population Apoptotic (%) [12]: 37%
Population Fragmented Nuclei (%) [12]: 33%
Population Healthy Nuclei (%) [12]: 33%
Population Hoechst High Intensity Objects (%) [12]: 3%
Population Membrane Permeable-Phenotype (%) [12]: 18%
Population Mitochondria Different-Phenotype (%) [12]: 15%
Population Mitotic Cells (%) [12]: 62%
Population Normal (%) [12]: 96%
Population Pyknosed Nuclei (%) [12]: 33%
Population Tubulin-Different-Phenotype (%) [12]: 84%
Total Cell Count [12]: 99
